Data: ChEMBL document CHEMBL2021799, “Exploring the interplay of physicochemical properties, membrane permeability and giardicidal activity of some benzimidazole derivatives” (Eur J Med Chem, 2012)
≈ marks a conversion by molar mass, not a printed value.

Columns and labels:
Caco-2 [1] = assay: Efflux ratio of permeability from apical to basolateral side over basolateral to apical side in human Caco2 cells at 100 uM up to 90 mins; conditions: caco-2, 1.5 h
Caco-2 [2] = assay: Apparent permeability from apical to basolateral side of human Caco2 cells at 100 uM up to 90 mins; conditions: caco-2, 1.5 h
[3] = Lipophilicity, logkw of the compound by RP-HPLC analysis
Giardia intestinalis [4] = assay: Antiparasitic activity against Giardia duodenalis IMSS:0989 after 48 hrs; type: functional, organism-based; conditions: IMSS:0989, 48 h
Method in brief: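 G. duodenalis trophozoites grown in modified TYI-S-33 with 10% calf serum and bovine bile. 5 × 10⁴ trophozoites incubated 48 h at 37 °C with increasing compound concentrations; DMSO-treated trophozoites as negative control. An aliquot was then subcultured 48 h in fresh drug-free medium, trophozoites counted, and IC50 obtained by Probit analysis.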

[5] = Distribution coefficient, log D of the compound; conditions: octanol/water
[6] = Aqueous solubility of the compound
Caco-2 [7] = assay: Apparent permeability from basolateral to apical side of human Caco2 cells at 100 uM up to 90 mins; conditions: caco-2, 1.5 h
Caco-2 [8] = assay: Influx ratio of permeability from basolateral to apical side over apical to basolateral side in human Caco2 cells at 100 uM up to 90 mins; conditions: caco-2, 1.5 h
Giardia intestinalis [9] = assay: Ratio of metronidazole IC50 to compound IC50 for Giardia duodenalis IMSS:0989; type: functional
[10] = aqueous medium, not specified further

COC(=O)c1ccc2[nH]c(C(F)(F)F)nc2c1
Ratio (Caco-2 [1]): 0.7
Papp (Caco-2 [2]): 32.7 ×10⁻⁶ cm/s
logKw [3]: 1.94
IC50 (Giardia intestinalis [4]): 1190 nM
logD [5]: 3.52
solubility [6, 10]: 0.555 µg/mL (≈ 2.27 µM)
log1/S ([6]; buffer): 5.64
Papp (Caco-2 [7]): 23 ×10⁻⁶ cm/s
Ratio (Caco-2 [8]): 1.42

CC(C)NCC(O)COc1cccc2ccccc12 (centres undefined) [PROPRANOLOL]
Ratio (Caco-2 [1]): 0.78
Papp (Caco-2 [7]): 37.9 ×10⁻⁶ cm/s
Ratio (Caco-2 [8]): 1.27

CCN(CC)C(=O)COC(=O)c1ccc2nc(C(F)(F)F)n(C)c2c1
Ratio (Caco-2 [1]): 0.84
Papp (Caco-2 [2]): 15.4 ×10⁻⁶ cm/s
logKw [3]: 2.29
IC50 (Giardia intestinalis [4]): 470 nM
logD [5]: 2.81
solubility [6, 10]: 0.0572 µg/mL (≈ 0.16 µM)
log1/S ([6]; buffer): 6.62
Papp (Caco-2 [7]): 13 ×10⁻⁶ cm/s
Ratio (Caco-2 [8]): 1.17

Cn1c(C(F)(F)F)nc2cc(C(=O)O)ccc21
Ratio (Caco-2 [1]): 0.74
Papp (Caco-2 [2]): 9.83 ×10⁻⁶ cm/s
logKw [3]: 1.47
IC50 (Giardia intestinalis [4]): 2770 nM
logD [5]: 2.98
solubility [6, 10]: 10.9 µg/mL (≈ 44.6 µM)
log1/S ([6]; buffer): 4.35
Papp (Caco-2 [7]): 7.25 ×10⁻⁶ cm/s
Ratio (Caco-2 [8]): 1.35

CSc1nc2ccc(Cl)cc2n1C
IC50 (Giardia intestinalis [4]): 122 nM

CNC(=O)c1ccc2nc(C(F)(F)F)n(C)c2c1
Ratio (Caco-2 [1]): 0.61
Papp (Caco-2 [2]): 14.6 ×10⁻⁶ cm/s
logKw [3]: 1.33
IC50 (Giardia intestinalis [4]): 211 nM
logD [5]: 3.92
solubility [6, 10]: 29.6 µg/mL (≈ 115 µM)
log1/S ([6]; buffer): 3.93
Papp (Caco-2 [7]): 8.98 ×10⁻⁶ cm/s
Ratio (Caco-2 [8]): 1.62

COC(=O)c1ccc2c(c1)nc(C(F)(F)F)n2C
Ratio (Caco-2 [1]): 0.89
Papp (Caco-2 [2]): 26.7 ×10⁻⁶ cm/s
logKw [3]: 2.05
IC50 (Giardia intestinalis [4]): 2450 nM
logD [5]: 3.65
solubility [6, 10]: 0.281 µg/mL (≈ 1.09 µM)
log1/S ([6]; buffer): 5.96
Papp (Caco-2 [7]): 23.9 ×10⁻⁶ cm/s
Ratio (Caco-2 [8]): 1.11

Cn1c(S)nc2cc(Cl)ccc21
Ratio (Caco-2 [1]): 1.38
Papp (Caco-2 [2]): 6.92 ×10⁻⁶ cm/s
logKw [3]: 1.61
IC50 (Giardia intestinalis [4]): 45 nM
logD [5]: 3.14
solubility [6, 10]: 3.79 µg/mL (≈ 19.1 µM)
log1/S ([6]; buffer): 4.71
Ratio IC50 (Giardia intestinalis [9]): 61
Papp (Caco-2 [7]): 9.57 ×10⁻⁶ cm/s
Ratio (Caco-2 [8]): 0.72

Cc1nc2ccc(Cl)cc2n1C
IC50 (Giardia intestinalis [4]): 44 nM

Cn1c(S)nc2ccc(Cl)cc21
Ratio (Caco-2 [1]): 1.93
Papp (Caco-2 [2]): 14.1 ×10⁻⁶ cm/s
logKw [3]: 1.9
IC50 (Giardia intestinalis [4]): 20 nM
logD [5]: 3.47
solubility [6, 10]: 0.588 µg/mL (≈ 2.96 µM)
log1/S ([6]; buffer): 5.59
Ratio IC50 (Giardia intestinalis [9]): 27
Papp (Caco-2 [7]): 27.2 ×10⁻⁶ cm/s
Ratio (Caco-2 [8]): 0.51

Cn1c(S)nc2ccccc21
Ratio (Caco-2 [1]): 1.78
Papp (Caco-2 [2]): 8.14 ×10⁻⁶ cm/s
logKw [3]: 1.23
IC50 (Giardia intestinalis [4]): 18 nM
logD [5]: 2.7
solubility [6, 10]: 36 µg/mL (≈ 219 µM)
log1/S ([6]; buffer): 3.65
Ratio IC50 (Giardia intestinalis [9]): 67
Papp (Caco-2 [7]): 14.5 ×10⁻⁶ cm/s
Ratio (Caco-2 [8]): 0.56

CNC(=O)c1ccc2[nH]c(C(F)(F)F)nc2c1
logKw [3]: 1.21
IC50 (Giardia intestinalis [4]): 320 nM
logD [5]: 2.68
solubility [6, 10]: 87.8 µg/mL (≈ 361 µM)
log1/S ([6]; buffer): 3.6

Cn1c(C(F)(F)F)nc2ccc(C(=O)O)cc21
Ratio (Caco-2 [1]): 0.91
Papp (Caco-2 [2]): 5.09 ×10⁻⁶ cm/s
logKw [3]: 1.13
IC50 (Giardia intestinalis [4]): 330 nM
logD [5]: 3.7
solubility [6, 10]: 98.7 µg/mL (≈ 404 µM)
log1/S ([6]; buffer): 3.39
Papp (Caco-2 [7]): 4.65 ×10⁻⁶ cm/s
Ratio (Caco-2 [8]): 1.09

FC(F)(F)c1nc2cc(Cl)c(Cl)cc2[nH]1
logKw [3]: 2.78
logD [5]: 4.49
solubility [6, 10]: 0.0025 µg/mL (≈ 0.0098 µM)
log1/S ([6]; buffer): 8

Cc1nc2cc(Cl)c(Cl)cc2n1C
Ratio (Caco-2 [1]): 1.4
Papp (Caco-2 [2]): 7.98 ×10⁻⁶ cm/s
logKw [3]: 2.24
IC50 (Giardia intestinalis [4]): 55 nM
logD [5]: 3.86
solubility [6, 10]: 0.0716 µg/mL (≈ 0.333 µM)
log1/S ([6]; buffer): 6.47
Papp (Caco-2 [7]): 11.2 ×10⁻⁶ cm/s
Ratio (Caco-2 [8]): 0.71

Cn1c(N)nc2cc(Cl)ccc21
Ratio (Caco-2 [1]): 1.83
Papp (Caco-2 [2]): 5.21 ×10⁻⁶ cm/s
logKw [3]: 3.19
IC50 (Giardia intestinalis [4]): 242 nM
logD [5]: 4.95
log1/S ([6]; buffer): 9.12
solubility ([6]; buffer): 0.0001 µg/mL (≈ 0.000551 µM)
Papp (Caco-2 [7]): 9.57 ×10⁻⁶ cm/s
Ratio (Caco-2 [8]): 0.54

CCCSc1ccc2nc(NC(=O)OC)[nH]c2c1 [ALBENDAZOLE]
Ratio (Caco-2 [1]): 0.74
Papp (Caco-2 [2]): 3.14 ×10⁻⁶ cm/s
logKw [3]: 1.95
logD [5]: 3.83
solubility [6, 10]: 0.75 µg/mL (≈ 2.83 µM)
log1/S ([6]; buffer): 5.55
Papp (Caco-2 [7]): 1.99 ×10⁻⁶ cm/s
Ratio (Caco-2 [8]): 1.35

O=C(O)c1ccc2nc(C(F)(F)F)[nH]c2c1
Papp (Caco-2 [2]): 0.57 ×10⁻⁶ cm/s
IC50 (Giardia intestinalis [4]): 172 nM
solubility [6, 10]: 0.189 µg/mL (≈ 0.819 µM)
Papp (Caco-2 [7]): 0.74 ×10⁻⁶ cm/s

Cn1c(C(F)(F)F)nc2cc(Cl)ccc21
logKw [3]: 2.33
logD [5]: 3.98
solubility [6, 10]: 0.0412 µg/mL (≈ 0.176 µM)
log1/S ([6]; buffer): 6.75

CSc1nc2cc(Cl)ccc2n1C
Ratio (Caco-2 [1]): 1.87
Papp (Caco-2 [2]): 7.59 ×10⁻⁶ cm/s
logKw [3]: 2.46
IC50 (Giardia intestinalis [4]): 28 nM
logD [5]: 4.11
solubility [6, 10]: 0.0172 µg/mL (≈ 0.0809 µM)
log1/S ([6]; buffer): 7.09
Papp (Caco-2 [7]): 14.2 ×10⁻⁶ cm/s
Ratio (Caco-2 [8]): 0.53

COC(=O)Nc1nc2ccccc2[nH]1 [CARBENDAZIM]
logKw [3]: 0.9
logD [5]: 1.49
log1/S ([6]; buffer): 1.89
solubility ([6]; buffer): 2441 µg/mL (≈ 12800 µM)

COC(=O)Nc1nc2ccc(C(=O)c3ccccc3)cc2[nH]1 [MEBENDAZOLE]
Papp (Caco-2 [2]): 5.15 ×10⁻⁶ cm/s
logKw [3]: 1.68
IC50 (Giardia intestinalis [4]): 55 nM
logD [5]: 3.73
Papp (Caco-2 [7]): 4.34 ×10⁻⁶ cm/s

COC(=O)c1ccc2nc(C(F)(F)F)n(C)c2c1
Ratio (Caco-2 [1]): 0.55
Papp (Caco-2 [2]): 39.2 ×10⁻⁶ cm/s
logKw [3]: 2.24
IC50 (Giardia intestinalis [4]): 3820 nM
logD [5]: 3.86
solubility [6, 10]: 0.0859 µg/mL (≈ 0.333 µM)
log1/S ([6]; buffer): 6.47
Papp (Caco-2 [7]): 21.8 ×10⁻⁶ cm/s
Ratio (Caco-2 [8]): 1.8

FC(F)(F)c1nc2ccccc2[nH]1
logKw [3]: 1.8
logD [5]: 3.36
solubility [6, 10]: 0.992 µg/mL (≈ 5.33 µM)
log1/S ([6]; buffer): 5.27

CCN(CC)C(=O)COC(=O)c1ccc2c(c1)nc(C(F)(F)F)n2C
Ratio (Caco-2 [1]): 0.5
Papp (Caco-2 [2]): 21.9 ×10⁻⁶ cm/s
logKw [3]: 2.4
IC50 (Giardia intestinalis [4]): 133 nM
logD [5]: 4.06
solubility [6, 10]: 0.0401 µg/mL (≈ 0.112 µM)
log1/S ([6]; buffer): 6.94
Papp (Caco-2 [7]): 11 ×10⁻⁶ cm/s
Ratio (Caco-2 [8]): 1.99

c1ccc2[nH]cnc2c1 [BENZIMIDAZOLE]
logKw [3]: 0.27
IC50 (Giardia intestinalis [4]): 137000 nM
logD [5]: 1.37
solubility [6, 10]: 7600 µg/mL (≈ 64400 µM)
log1/S ([6]; buffer): 1.45

COC(=O)Nc1nc2ccc(Sc3ccccc3)cc2[nH]1 [FENBENDAZOLE]
logKw [3]: 2.44
IC50 (Giardia intestinalis [4]): 56 nM
logD [5]: 3.93
solubility [6, 10]: 0.025 µg/mL (≈ 0.0835 µM)
log1/S ([6]; buffer): 7.07

Cc1nc2ccccc2n1C
Ratio (Caco-2 [1]): 1.13
Papp (Caco-2 [2]): 9.03 ×10⁻⁶ cm/s
logKw [3]: 0.42
IC50 (Giardia intestinalis [4]): 89 nM
logD [5]: 1.77
solubility [6, 10]: 5790 µg/mL (≈ 39600 µM)
log1/S ([6]; buffer): 1.4
Papp (Caco-2 [7]): 10.2 ×10⁻⁶ cm/s
Ratio (Caco-2 [8]): 0.88

Cn1c(C(F)(F)F)nc2ccc(Cl)cc21
logKw [3]: 2.37
logD [5]: 4.02
solubility [6, 10]: 0.033 µg/mL (≈ 0.141 µM)
log1/S ([6]; buffer): 6.85

CSc1nc2ccccc2n1C
Ratio (Caco-2 [1]): 1.34
Papp (Caco-2 [2]): 7.12 ×10⁻⁶ cm/s
logKw [3]: 1.78
IC50 (Giardia intestinalis [4]): 33 nM
logD [5]: 3.33
solubility [6, 10]: 1.14 µg/mL (≈ 6.39 µM)
log1/S ([6]; buffer): 5.19
Papp (Caco-2 [7]): 9.57 ×10⁻⁶ cm/s
Ratio (Caco-2 [8]): 0.74
